PREPL inhibitor: inhibitors of human prolyl oligopeptidase-like enzyme PREPL | Q4J6C6 | recombinant PREPL, fluorescence polarization activity-based probe | inhibition, % at 5.96 µM | 320,000 tested, 0.68% active;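 also: 0% = enzyme with DMSO and 100% = wells lacking enzyme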
UBC13 inh: human UBC13 polyubiquitination inhibition | P61088 | UBC13 polyubiquitin chain formation, TR-FRET | 330,000 tested, 0.47% active | inhibition, % at 20 µM; in the data active = inhibition above about 45%, passing the limit was not always enough
Target sequence (P61088 whole entry, looked up): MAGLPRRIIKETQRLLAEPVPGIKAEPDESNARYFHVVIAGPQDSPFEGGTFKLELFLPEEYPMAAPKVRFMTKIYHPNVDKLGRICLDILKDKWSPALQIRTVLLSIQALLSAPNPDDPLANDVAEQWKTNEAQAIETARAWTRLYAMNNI
CTSL1 counter: counter-screen for PFM18AAP inhibitors: inhibitors of F. hepatica cathepsin L1; recombinant F. hepatica cathepsin L1, Z-Leu-Arg-MCA fluorescence; inhibition, % at 5.96 µM; 300,000 tested, 0.49% active;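 active = inhibition above the mean of all tested compounds plus 3 SD, set per screening campaign, cut at about 17% in these data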;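 also: 0% = plate median of test compound wells and 100% = 1 µM Z-Phe-Ala-diazomethylketone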
PP5 primary: inhibitors of human protein phosphatase 5 (PP5); inhibition, % at 6.7 µM; P53041; purified PP5c, OMFP substrate fluorescence; 320,000 tested, 0.18% active; AID 1987;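 active = inhibition above the campaign's mean inhibition across all tested compounds plus 3 SD, cut at about 9.5% in these data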;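 also: 0% = DMSO only and 100% = 100 µM cantharidin control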
UCH37 inh: human UCH37 deubiquitinating enzyme inhibition | 330,000 tested, 0.33% active | purified proteasome/UCH37, Ub-AMC cleavage fluorescence | inhibition, % (test concentration not listed) | AID 588478;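 active = mean inhibition over replicate wells above about 20%, limit read from the data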;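 also: 0% = compound-free wells with enzyme and 100% = wells lacking proteasome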
Target sequence (Q9Y5K5 whole entry, looked up): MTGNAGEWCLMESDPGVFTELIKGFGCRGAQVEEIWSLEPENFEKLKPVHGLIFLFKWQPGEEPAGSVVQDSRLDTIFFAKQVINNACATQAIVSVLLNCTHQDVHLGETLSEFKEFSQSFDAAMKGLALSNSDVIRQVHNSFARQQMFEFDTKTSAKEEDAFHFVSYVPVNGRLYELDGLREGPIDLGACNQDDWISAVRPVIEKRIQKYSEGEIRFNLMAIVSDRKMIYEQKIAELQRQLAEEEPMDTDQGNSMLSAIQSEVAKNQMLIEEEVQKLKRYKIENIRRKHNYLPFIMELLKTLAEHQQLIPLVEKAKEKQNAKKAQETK
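Test system – human UCH37 enzyme supplied as purified proteasome complex · Incubation – 30 min preincubation with enzyme, 25 min cleavage at room temperature · Detection – AMC fluorescence from Ub-AMC cleavage, excitation 355 nm, emission 460 nm · Benchmarks – no-proteasome wells (full inhibition) and compound-free wells (no inhibition)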
PP1 inh: counter-screen for PP5 inhibitors: inhibitors of human PP1-alpha; P62136; purified PP1alpha, OMFP fluorescence; inhibition, % at 6.7 µM; 320,000 tested, 0.9% active; AID 2235;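 active = inhibition above the mean inhibition of all tested compounds plus 3 SD, computed separately for each screening campaign, cut at about 15% in these data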
PREPL confirm: confirmation of human PREPL enzyme inhibitors; recombinant PREPL, fluorescence polarization activity probe; AID 2803; 2,000 tested, 67% active; inhibition, % at 5.96 µM; shares compounds with PREPL inhibitor;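 also: 0% = protein with DMSO and 100% = wells lacking protein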
* marks the source's active call; other numbers are inactive results. In the library only some 2.3% were active in any assay of this set; here they are far more common. Rule as the data show it, unless noted: active = inhibition above about 43%; inactive = the rest.

`CCCn1c(SCC(=O)c2c[nH]c3ccccc23)nnc1-c1ccncc1` gave PREPL inhibitor 44.1*, UBC13 inh -2.3, CTSL1 counter -2.1, PP5 primary 0.9, UCH37 inh 5.5, PP1 inh 1.2 and PREPL confirm 34.7.
CN(C)CCNC(=O)C(=O)c1c(-c2ccccc2)cc2ccccn12 was read as PREPL inhibitor -27.0, UBC13 inh -0.7, CTSL1 counter 1.3, PP5 primary 0.2, UCH37 inh 5.5 and PP1 inh -0.9.
COc1ccc(OC)c(C(C)=NNC(=O)c2cc3cc(Cl)ccc3n2C)c1 was read as UCH37 inh 3.9.
CCc1c(C(=O)NCCc2cccc(C)c2)[nH]c(C)c1C(C)=O was read as PREPL inhibitor -5.5, UBC13 inh 8.4, CTSL1 counter 0.8, PP5 primary -2.2 and PP1 inh -2.2.
Cc1ccccc1NC(=O)C(C#N)Cc1cccnc1 (stereo not drawn) was read as PREPL inhibitor 70.3*, UBC13 inh 3.9, CTSL1 counter 0.7, PP5 primary 0.7, UCH37 inh -1.2, PP1 inh 1.1 and PREPL confirm 1.3.
`COc1ccc(CN2c3cc(S(=O)(=O)N4CCOCC4)ccc3N3CCCC32)cc1` (stereo not drawn) gave PREPL inhibitor 5.3, UBC13 inh -2.3, CTSL1 counter -1.0, PP5 primary 3.4, UCH37 inh -7.0 and PP1 inh -3.9.
CC(=NNC(=O)CSCc1ccc(Cl)cc1)c1ccc2c(c1)OCCO2 was read as UCH37 inh 3.7.
Cn1ncc(C#N)c1N=CN(Cc1ccccc1)Cc1ccccc1 was read as UCH37 inh 2.5.
For O=C(COc1ccccc1[N+](=O)[O-])Nc1ccc(N2CCN(C(=O)c3cccs3)CC2)cc1 the results were PREPL inhibitor 44.4*, UBC13 inh 13.5, CTSL1 counter -1.3, PP5 primary 4.2, UCH37 inh 1.4, PP1 inh -3.5 and PREPL confirm 64.4*.
`COc1ccc(C=N/N=C2/NC(=O)C(c3ccccc3)(c3ccccc3)S2)cc1` gave UCH37 inh 9.3.
C(CCc1ccccc1)=NNc1nc2ccccc2[nH]1 was read as UCH37 inh 0.5.
Screening O=C(N/N=C1\C/C(=N\NC(=O)c2ccncc2)c2ccccc21)c1ccncc1 returned PREPL inhibitor 46.1*, UBC13 inh -97.5, CTSL1 counter 42.5*, PP5 primary 5.4, PP1 inh 5.7 and PREPL confirm 9.9.
CCN(CC)c1ccc(N)cc1 was read as PREPL inhibitor 63.9*, UBC13 inh -39.2, PP5 primary 1.0, PP1 inh 2.9 and PREPL confirm 39.1.
CCOC(=O)C1CCCN(C(=O)c2ccc(CNc3c(N4CCC(C)CC4)c(=O)c3=O)cc2)C1 (stereo not drawn) was read as PREPL inhibitor -1.9, UBC13 inh 0.1, CTSL1 counter -0.3, PP5 primary -1.1, UCH37 inh 6.8 and PP1 inh 1.5.
For COc1ccc(Cn2nnc3ccccc32)cc1 the results were PREPL inhibitor 50.1*, UBC13 inh 17.1, CTSL1 counter -1.0, PP5 primary 2.2, PP1 inh 0.8 and PREPL confirm 37.3.
For Oc1c(CN2CCOCC2)cc(COCc2ccccc2)c2cccnc12 the results were PREPL inhibitor 56.2*, CTSL1 counter -0.5, PP5 primary 0.6, UCH37 inh -4.2, PP1 inh 15.5* and PREPL confirm 64.5*.
For CCC1Oc2ccc(C)cc2N(CC(=O)NC2CCCCC2)C1=O (stereo not drawn) the results were PREPL inhibitor -1.4, UBC13 inh 0.2, CTSL1 counter -2.3, PP5 primary 4.1, UCH37 inh 1.5 and PP1 inh -1.1.
O=C(CNC(=O)c1ccco1)NCC(c1ccco1)N1CCCCC1 (stereo not drawn) was read as PREPL inhibitor 73.2*, UBC13 inh 10.5, PP5 primary -0.4, UCH37 inh -4.0, PP1 inh -5.2 and PREPL confirm 12.5.
For CN(C)N=Cc1ccc(OS(=O)(=O)c2ccccc2)cc1 the results were UCH37 inh 4.1.
Cc1nn(C)cc1CNC(=O)C1C2CCC(C2)C1C(=O)O (stereo not drawn) was read as PREPL inhibitor 5.1, UBC13 inh 0.8, CTSL1 counter 9.2, PP5 primary 5.5, UCH37 inh -0.1 and PP1 inh -0.7.
For Cc1ccc(C)n1-c1ccc(C(=O)NN)s1 the results were PREPL inhibitor 56.5*, UBC13 inh -3.7, CTSL1 counter 20.8*, PP5 primary 0.7, UCH37 inh 5.2, PP1 inh -2.7 and PREPL confirm 17.2.
For CCCOc1c(Br)cc(C=NO)cc1OC the results were UCH37 inh -2.1.
`N#Cc1ncc(Cc2ccccc2)nc1C#N` gave PREPL inhibitor 52.1*, UBC13 inh -2.9, CTSL1 counter 6.0, PP5 primary -2.6, UCH37 inh 4.1, PP1 inh -2.6 and PREPL confirm 37.7.
COc1ccc(-c2nn(-c3ccccc3)cc2/C=C/C(=O)OCC(=O)Nc2ccccc2C#N)cc1 was read as PREPL inhibitor -1.8, UBC13 inh 12.2, CTSL1 counter -17.4, PP5 primary -1.9 and PP1 inh -3.1.
Screening O=c1c2ccccc2ncn1Cc1cccc2ccccc12 returned PREPL inhibitor -4.9, UBC13 inh 14.1, CTSL1 counter -1.0, PP5 primary 1.3, UCH37 inh 2.0 and PP1 inh 0.0.
For COc1ccc(OC)c(Nc2nc(NCCCN(C)C)nc(N)c2[N+](=O)[O-])c1 the results were PREPL inhibitor 46.9*, UBC13 inh inconclusive, CTSL1 counter 3.4, PP5 primary 3.4, UCH37 inh 12.9, PP1 inh 7.5 and PREPL confirm 37.7.
O=C(CSc1ccc(Cl)cc1)Nc1ccc(N2CCN(C(=O)c3ccco3)CC2)cc1 was read as PREPL inhibitor 48.0*, UBC13 inh 3.5, CTSL1 counter 1.7, PP5 primary 2.8, UCH37 inh 1.4, PP1 inh 2.3 and PREPL confirm 48.6*.

High-throughput results: PubChem, several laboratories
